From ChEMBL document CHEMBL5724801, “EUbOPEN Chemogenomics Library - Multiplex” (2024)
Where “and” joins values, the source holds several entries; their conditions need not be identical. Equal entries are not always repeated.

System: U2OS
Assay: Multiplex assay against U2OS
Format: toxicity, cell-based
Settings: human
How it was run: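 With compound added, live cells were imaged on a CQ1 microscope at 37°C and 5% CO2; staining with Hoechst33342, BioTracker Green Microtubule Cytoskeleton Dye, MitoTracker Red and Annexin V Alexa Fluor 680 had been done at seeding. The CellPathfinder machine-learning gating scheme split cells into Hoechst high-intensity objects or normal cells, normal cells into healthy, pyknosed or fragmented nuclei, and pyknosed cells into mitotic or apoptotic. The tubulin, mitochondrial-mass and membrane-permeability phenotypes are per cents of healthy-nucleus cells.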

[1] = 12 h, 1 µM, compound concentration 1 uM
[2] = 12 h, 10 µM, compound concentration 10 uM
[3] = 24 h, 1 µM, compound concentration 1 uM
[4] = 24 h, 10 µM, compound concentration 10 uM
[5] = 48 h, 1 µM, compound concentration 1 uM
[6] = 48 h, 10 µM, compound concentration 10 uM

Nc1nc(-c2ccco2)c2cnn(Cc3ccccc3F)c2n1
Population Apoptotic (%) [1]: 82% and 92% | Population Fragmented Nuclei (%) [1]: 23% | Population Healthy Nuclei (%) [1]: 68% and 64% | Population Hoechst High Intensity Objects (%) [1]: 1% and 0% | Population Membrane Permeable-Phenotype (%) [1]: 4% and 12% | Population Mitochondria Different-Phenotype (%) [1]: 2% and 5% | Population Mitotic Cells (%) [1]: 17% and 7% | Population Normal (%) [1]: 98% and 99% | Population Pyknosed Nuclei (%) [1]: 8% and 12% | Population Tubulin-Different-Phenotype (%) [1]: 3% and 8% | Total Cell Count [1]: 280 and 109 | Population Apoptotic (%) [2]: 87% and 77% | Population Fragmented Nuclei (%) [2]: 41% and 20% | Population Healthy Nuclei (%) [2]: 45% and 72% | Population Hoechst High Intensity Objects (%) [2]: 5% and 0% | Population Membrane Permeable-Phenotype (%) [2]: 10% and 5% | Population Mitochondria Different-Phenotype (%) [2]: 4% and 5% | Population Mitotic Cells (%) [2]: 12% and 22% | Population Normal (%) [2]: 94% and 99% | Population Pyknosed Nuclei (%) [2]: 12% and 7% | Population Tubulin-Different-Phenotype (%) [2]: 7% and 1% | Total Cell Count [2]: 197 and 125 | Population Apoptotic (%) [3]: 96% and 84% | Population Fragmented Nuclei (%) [3]: 19% and 18% | Population Healthy Nuclei (%) [3]: 70% and 71% | Population Hoechst High Intensity Objects (%) [3]: 1% and 4% | Population Membrane Permeable-Phenotype (%) [3]: 4% and 10% | Population Mitochondria Different-Phenotype (%) [3]: 1% and 3% | Population Normal (%) [3]: 98% and 95% | Population Pyknosed Nuclei (%) [3]: 9% and 10% | Population Tubulin-Different-Phenotype (%) [3]: 2% and 8% | Total Cell Count [3]: 332 and 127 | Population Apoptotic (%) [4]: 82% and 90% | Population Fragmented Nuclei (%) [4]: 38% and 19% | Population Healthy Nuclei (%) [4]: 53% and 73% | Population Hoechst High Intensity Objects (%) [4]: 5% and 1% | Population Membrane Permeable-Phenotype (%) [4]: 7% and 5% | Population Mitochondria Different-Phenotype (%) [4]: 3% and 0% | Population Mitotic Cells (%) [4]: 17% and 9% | Population Normal (%) [4]: 94% and 98% | Population Pyknosed Nuclei (%) [4]: 7% | Population Tubulin-Different-Phenotype (%) [4]: 5% and 4% | Total Cell Count [4]: 230 and 157 | Population Apoptotic (%) [5]: 94% and 95% | Population Fragmented Nuclei (%) [5]: 17% and 16% | Population Healthy Nuclei (%) [5]: 74% and 67% | Population Hoechst High Intensity Objects (%) [5]: 1% and 6% | Population Membrane Permeable-Phenotype (%) [5]: 2% and 5% | Population Mitochondria Different-Phenotype (%) [5]: 2% and 5% | Population Mitotic Cells (%) [5]: 5% and 4% | Population Normal (%) [5]: 98% and 93% | Population Pyknosed Nuclei (%) [5]: 7% and 15% | Population Tubulin-Different-Phenotype (%) [5]: 2% and 1% | Population Apoptotic (%) [6]: 95% and 86% | Population Fragmented Nuclei (%) [6]: 37% and 23% | Population Healthy Nuclei (%) [6]: 51% and 69% | Population Hoechst High Intensity Objects (%) [6]: 11% and 2% | Population Membrane Permeable-Phenotype (%) [6]: 17% and 12% | Population Mitochondria Different-Phenotype (%) [6]: 6% | Population Mitotic Cells (%) [6]: 4% and 13% | Population Normal (%) [6]: 88% and 97% | Population Pyknosed Nuclei (%) [6]: 10% and 7% | Population Tubulin-Different-Phenotype (%) [6]: 11% and 6% | Total Cell Count [6]: 252 and 196

CC1(COc2ccc3c(c2)ncn3-c2ccc3cccc(N4CCC(N)CC4)c3n2)COC1 [CRENOLANIB]
Population Apoptotic (%) [1]: 58% and 25% | Population Fragmented Nuclei (%) [1]: 36% and 28% | Population Healthy Nuclei (%) [1]: 50% and 60% | Population Hoechst High Intensity Objects (%) [1]: 9% and 13% | Population Membrane Permeable-Phenotype (%) [1]: 87% and 82% | Population Mitochondria Different-Phenotype (%) [1]: 51% and 73% | Population Mitotic Cells (%) [1]: 41% and 75% | Population Normal (%) [1]: 90% and 86% | Population Pyknosed Nuclei (%) [1]: 13% and 10% | Population Tubulin-Different-Phenotype (%) [1]: 92% and 88% | Total Cell Count [1]: 143 and 86 | Population Apoptotic (%) [2]: 81% and 92% | Population Fragmented Nuclei (%) [2]: 43% and 37% | Population Healthy Nuclei (%) [2]: 11% and 21% | Population Hoechst High Intensity Objects (%) [2]: 21% and 24% | Population Membrane Permeable-Phenotype (%) [2]: 76% and 47% | Population Mitochondria Different-Phenotype (%) [2]: 80% and 76% | Population Mitotic Cells (%) [2]: 18% and 7% | Population Normal (%) [2]: 78% and 75% | Population Pyknosed Nuclei (%) [2]: 44% and 41% | Population Tubulin-Different-Phenotype (%) [2]: 88% and 85% | Total Cell Count [2]: 274 | Population Apoptotic (%) [3]: 71% and 54% | Population Fragmented Nuclei (%) [3]: 39% and 25% | Population Healthy Nuclei (%) [3]: 45% and 62% | Population Hoechst High Intensity Objects (%) [3]: 9% and 10% | Population Membrane Permeable-Phenotype (%) [3]: 71% and 67% | Population Mitochondria Different-Phenotype (%) [3]: 62% and 67% | Population Mitotic Cells (%) [3]: 28% and 45% | Population Normal (%) [3]: 90% and 89% | Population Pyknosed Nuclei (%) [3]: 14% and 12% | Population Tubulin-Different-Phenotype (%) [3]: 87% and 72% | Total Cell Count [3]: 156 and 98 | Population Apoptotic (%) [4]: 93% and 100% | Population Fragmented Nuclei (%) [4]: 46% and 53% | Population Healthy Nuclei (%) [4]: 8% and 11% | Population Hoechst High Intensity Objects (%) [4]: 37% and 36% | Population Membrane Permeable-Phenotype (%) [4]: 42% and 44% | Population Mitochondria Different-Phenotype (%) [4]: 50% and 77% | Population Mitotic Cells (%) [4]: 6% and 0% | Population Normal (%) [4]: 62% and 63% | Population Pyknosed Nuclei (%) [4]: 45% and 34% | Population Tubulin-Different-Phenotype (%) [4]: 50% and 77% | Total Cell Count [4]: 254 | Population Apoptotic (%) [5]: 88% and 62% | Population Fragmented Nuclei (%) [5]: 41% and 37% | Population Healthy Nuclei (%) [5]: 43% and 48% | Population Hoechst High Intensity Objects (%) [5]: 8% and 4% | Population Membrane Permeable-Phenotype (%) [5]: 35% and 53% | Population Mitochondria Different-Phenotype (%) [5]: 40% and 37% | Population Normal (%) [5]: 91% and 95% | Population Pyknosed Nuclei (%) [5]: 14% and 13% | Population Tubulin-Different-Phenotype (%) [5]: 44% and 51% | Total Cell Count [5]: 186 | Population Apoptotic (%) [6]: 100% | Population Fragmented Nuclei (%) [6]: 51% and 57% | Population Healthy Nuclei (%) [6]: 11% and 13% | Population Hoechst High Intensity Objects (%) [6]: 42% and 29% | Population Membrane Permeable-Phenotype (%) [6]: 43% and 50% | Population Mitochondria Different-Phenotype (%) [6]: 37% and 35% | Population Mitotic Cells (%) [6]: 0% | Population Normal (%) [6]: 58% and 70% | Population Pyknosed Nuclei (%) [6]: 37% and 28% | Population Tubulin-Different-Phenotype (%) [6]: 56% and 28% | Total Cell Count [6]: 250 and 144

Cc1c(-c2cc(-c3ccccc3Cl)no2)cnn1C1CCNCC1.Cl
Population Apoptotic (%) [1]: 35.85% and 50% | Population Fragmented Nuclei (%) [1]: 2.99% and 1.04% | Population Healthy Nuclei (%) [1]: 85.68% and 82.29% | Population Hoechst High Intensity Objects (%) [1]: 0% | Population Membrane Permeable-Phenotype (%) [1]: 0.5% and 3.8% | Population Mitochondria Different-Phenotype (%) [1]: 0% and 8.86% | Population Mitotic Cells (%) [1]: 64.15% and 50% | Population Normal (%) [1]: 100% | Population Pyknosed Nuclei (%) [1]: 11.32% and 16.67% | Population Tubulin-Different-Phenotype (%) [1]: 1.5% and 1.9% | Total Cell Count [1]: 468 and 192 | Population Apoptotic (%) [2]: 35.61% and 27.88% | Population Fragmented Nuclei (%) [2]: 0.94% and 2.96% | Population Healthy Nuclei (%) [2]: 57.68% and 20% | Population Hoechst High Intensity Objects (%) [2]: 0% | Population Membrane Permeable-Phenotype (%) [2]: 28.26% and 22.22% | Population Mitotic Cells (%) [2]: 64.39% and 72.12% | Population Normal (%) [2]: 100% | Population Pyknosed Nuclei (%) [2]: 41.38% and 77.04% | Population Tubulin-Different-Phenotype (%) [2]: 85.87% and 88.89% | Total Cell Count [2]: 319 and 135 | Population Apoptotic (%) [3]: 37.5% and 39.02% | Population Fragmented Nuclei (%) [3]: 2.05% and 3.23% | Population Healthy Nuclei (%) [3]: 87.85% and 80.24% | Population Hoechst High Intensity Objects (%) [3]: 0% | Population Membrane Permeable-Phenotype (%) [3]: 0.18% and 2.01% | Population Mitochondria Different-Phenotype (%) [3]: 0.18% and 7.54% | Population Mitotic Cells (%) [3]: 62.5% and 60.98% | Population Normal (%) [3]: 100% | Population Pyknosed Nuclei (%) [3]: 10.09% and 16.53% | Population Tubulin-Different-Phenotype (%) [3]: 1.08% and 1.51% | Total Cell Count [3]: 634 and 248 | Population Apoptotic (%) [4]: 38.83% and 47.71% | Population Fragmented Nuclei (%) [4]: 2.56% and 6.16% | Population Healthy Nuclei (%) [4]: 49.23% and 19.18% | Population Hoechst High Intensity Objects (%) [4]: 0% and 0.68% | Population Membrane Permeable-Phenotype (%) [4]: 21.88% and 17.86% | Population Mitotic Cells (%) [4]: 61.17% and 52.29% | Population Normal (%) [4]: 100% and 99.32% | Population Pyknosed Nuclei (%) [4]: 48.21% and 74.66% | Population Tubulin-Different-Phenotype (%) [4]: 79.17% and 60.71% | Total Cell Count [4]: 390 and 147 | Population Apoptotic (%) [5]: 42.02% and 57.78% | Population Fragmented Nuclei (%) [5]: 2.39% and 2.74% | Population Healthy Nuclei (%) [5]: 86.66% and 84.93% | Population Hoechst High Intensity Objects (%) [5]: 0% | Population Membrane Permeable-Phenotype (%) [5]: 1.59% and 2.58% | Population Mitochondria Different-Phenotype (%) [5]: 0.11% and 7.74% | Population Mitotic Cells (%) [5]: 57.98% and 42.22% | Population Normal (%) [5]: 100% | Population Pyknosed Nuclei (%) [5]: 10.95% and 12.33% | Population Tubulin-Different-Phenotype (%) [5]: 2.23% and 3.55% | Total Cell Count [5]: 1087 and 365 | Population Apoptotic (%) [6]: 59.43% and 95.93% | Population Fragmented Nuclei (%) [6]: 1.36% and 2.17% | Population Hoechst High Intensity Objects (%) [6]: 0.68% and 0% | Population Normal (%) [6]: 99.32% and 100% | Population Pyknosed Nuclei (%) [6]: 55.33% and 89.13% | Population Tubulin-Different-Phenotype (%) [6]: 49.21% and 50%
